LANA-H2A inh: blocks KSHV LANA binding to histone H2A/H2B; AID 2629; Q9QR71; actives 0.6% (n = 320,000); cell-free LANA-H2A/H2B peptide, fluorescence polarization; inhibition, % (test concentration not listed); in the data active = inhibition mostly above about 10%, no sharp cut-off; inactive = mostly below about 6.7%
TAAR1 agonist: human TAAR1 agonism; Q96RJ0; CHO RD-HGA16 TAAR1, Fluo-8 calcium fluorescence; vehicle wells 0%, saturating PEA agonist 100%; activation, % at 3 µM; actives 0.99% (n = 360,000); AID 624467;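 active = activation above the mean activation of all test compounds in the run plus 3 SD, cut at about 38% in these data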
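System: CHO-derived RD-HGA16 cells with stable Gα16 and human TAAR1. Times: 17-24 h plating, Fluo-8 75 min 37 °C, 30 min RT. Measured by: calcium-sensitive Fluo-8 signal, excitation 470-495, emission 515-575 nm. Read-out basis: % activation relative to PEA EC100 response. Control set: DMSO and PEA EC100. Repeats: no replicates (n 1).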
zfTRPN1 agonist: zebrafish TRPN1 (NompC) channel agonism; HEK293 zebrafish TRPN1-YFP, Fluo-8 calcium fluorescence; 100% = response to 87 µM carbachol; activation, % at 3 µM; actives 0.18% (n = 220,000);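 active = activation above its plate's cutoff, the mean activation of test wells on that plate plus 3 SD, cut at about 19% in these data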
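Control set: carbachol 87 µM as high control, DMSO as low control; system: HEK293 stable line with zebrafish TRPN1-YFP; read-out: % activation versus carbachol response; detection: intracellular calcium fluorescence with Fluo-8; doses: single test compound dose, 3 µM nominal, 0.3% DMSO; schedule: dye 1 h 37 °C plus 30 min RT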
TRPML3 agonist: agonists of human TRPML3 channel. Q8TDD5. HEK293 TRPML3-YFP, Fluo-8 calcium fluorescence; 100% = the carbachol control signal. activation, % at 3 µM. actives 0.29% (n = 220,000). AID 1448;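 active = activation above its plate's cutoff, the mean activation of the plate's test wells plus 3 SD, cut at about 12% in these data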
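Material: HEK293 cells stably carrying human TRPML3-YFP; compound dosing: single dose, 3 µM final nominal compound, 0.3% DMSO final; incubation: 1-h 37 °C dye load, 5-s basal, 120-s post-compound reads; technique: Fluo-8 intracellular calcium fluorescence, excitation 470-495 nm, emission 515-575 nm; read-out basis: percent activation from peak-to-basal fluorescence ratio, scaled between DMSO and carbachol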
GPR7 antagonist: human neuropeptides B/W receptor 1 antagonism | P48145 | GPR7-expressing cells, fluorescence antagonist assay | inhibition, % at 4.4 µM | actives 1.1% (n = 290,000) | AID 1861; in the data active = inhibition above about 16%, passing the limit was not always enough;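 note: cells stimulated with the agonist NPW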
TAAR1 antagonist: human TAAR1 antagonism. inhibition, % at 3 µM. Q96RJ0. actives 1.5% (n = 360,000). CHO RD-HGA16 TAAR1, Fluo-8 calcium fluorescence, antagonist. AID 624466;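 active = inhibition above a per-plate cutoff, the mean inhibition of test compounds on that plate plus 3 SD, cut at about 49% in these data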
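Material: RD-HGA16 CHO cells with stable hTAAR1 and Gα16; Dosing: single nominal final test compound concentration of 3 µM; Schedule: seeding 17-24 h prior, 75-min 37 °C, 30-min RT dye loading; Detection: kinetic Fluo-8 calcium fluorescence measurement; Measure: % inhibition from peak post-agonist over basal fluorescence ratio; Benchmarks: vehicle and agonist controls.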
GPR7 antag conf: human GPR7 antagonism, confirmation assay; inhibition, % at 4.4 µM; GPR7-expressing cells, calcium fluorescence antagonist mode; actives 52% (n = 2,400); shares compounds with GPR7 antagonist; in the data active = inhibition above about 24%;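 note: stimulated with the GPR7 agonist NPW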
MCHR1 antagonist: counter-screen for GPR7 antagonists: antagonists of human MCHR1. shares compounds with GPR7 antagonist. AID 2148. MCHR1-expressing cells, fluorescence antagonist assay. actives 62% (n = 2,400). inhibition, % at 4.4 µM; in the data active = inhibition above about 22%
Hits are given with their value; - = inactive; . = not tested or not shown; ! = not active in a repeat. Sampled rows, rich in hits. Any-hit rate of the full collection: about 3.4%.

SMILES | LANA-H2A inh | TAAR1 agonist | zfTRPN1 agonist | TRPML3 agonist | GPR7 antagonist | TAAR1 antagonist | GPR7 antag conf | MCHR1 antagonist
O=[N+]([O-])c1ccc2c(c1)C(O)n1ncnc1S2 (stereo not given) | - | - | - | - | - | - | . | .
COC(=O)C1=CN(c2ccc(N3CCOCC3)cc2)C(N)=C(C#N)C1c1cccc(F)c1 (stereo not given) | . | - | . | . | . | - | . | .
N#Cc1cccc(NC(=O)COc2ccc(-n3ccnc3)cc2)c1 | - | - | - | - | 23.8 | - | - | 44.4
C[C@@H]1NS(=O)(=O)c2ccc(F)cc2O[C@@H]1c1ccccc1 | . | - | . | . | . | - | . | .
O=C(O)c1ccc(NC(=S)NCc2ccccc2)cc1 | - | - | . | . | - | - | . | .
CSc1nnc(-c2ccccc2Cl)n1N | - | - | - | - | 24.0 | - | - | -
CCOc1ccc(-c2cc(NC(=O)c3c(F)cccc3F)c(C(=O)O)s2)cc1 | - | - | . | . | 51 | - | 26 | 28
CCSc1nnc(NC(=O)c2ccc(Br)s2)s1 | - | - | - | - | - | - | . | .
Cc1ccc(S(=O)(=O)N2CCC[C@H]2C(=O)Nc2ccc(F)cc2C)cc1 | - | - | . | . | . | - | . | .
O=S(=O)(c1c(Cl)cc(Br)cc1Cl)N1CCN(C(=S)NC2CC2)CC1 | - | - | . | . | . | - | . | .
O=C(COC(=O)CNS(=O)(=O)c1ccc2ccccc2c1)Nc1ccccc1Sc1ccccc1 | - | - | - | - | 23 | - | 32 | 34
Cc1cc(C)nc(CCNC(=O)c2cc(COc3ccccc3)on2)n1 | - | - | . | . | 27 | - | - | -
COc1ccc(-n2c(=S)[nH]c3[nH]ncc3c2=O)cc1 | - | - | - | - | 23 | - | - | -
COc1cc2c3c(c1)C(C)=CC(C)(C)N3C(=O)C2=O | - | - | - | - | 27 | - | - | 23
CC(C)[C@H](NC(N)=O)C(=O)Nc1ccc(F)c(Cl)c1 | - | - | - | - | 22.3 | - | - | -
COC(=O)CC1C(=O)NCCN1C(=O)CSc1nc2ccccc2c(=O)n1CC(C)C (stereo not given) | - | - | - | - | - | - | . | .
COc1ccc(C(=O)N(C)Cc2ccc(C)o2)cc1OC1CCN(C(C)=O)CC1 | - | - | . | . | 23 | - | - | 36
COc1cccc(CCc2nnc(CCC(=O)NCCC3CCCCO3)o2)c1 (stereo not given) | - | - | . | . | - | - | . | .
CN1/C(=C\C(=O)COc2ccc3c(c2)OCO3)C(C)(C)c2ccccc21 | - | - | - | - | 28 | - | - | 44
CNCCCC12CCC(c3ccccc31)c1ccccc12 | 9.6! | - | - | - | 28! | - | 34 | 29
CC(C)c1ccc(C(=O)Nc2nnc(S(=O)(=O)N3CCCCC3)s2)cc1 | - | - | . | . | 67 | - | - | 27
COc1cccc(C(=O)NCCS(=O)(=O)N2CCc3ccccc3C2)c1 | - | - | . | . | . | - | . | .
CC1CN(c2ccc([N+](=O)[O-])c(NCCOc3ccc(Cl)cc3)c2)CC(C)N1 (stereo not given) | - | - | . | . | 38 | - | 62 | 69
O=C(Nc1ccc(S(=O)(=O)N2CCCCC2)cc1)c1ccc(CN2CCOCC2)cc1 | - | . | - | - | 60 | . | 62 | 83
O=C(Nc1ccc(C(F)(F)F)cc1)C1CCN(S(=O)(=O)c2ccc(N3CCCC3=O)cc2)CC1 | - | - | . | . | 23 | - | - | 49
SMILES | LANA-H2A inh | TAAR1 agonist | zfTRPN1 agonist | TRPML3 agonist | GPR7 antagonist | TAAR1 antagonist | GPR7 antag conf | MCHR1 antagonist
CCNC(=S)N(CCc1c(C)[nH]c2ccc(Cl)cc12)Cc1ccco1 | - | - | - | - | 24 | - | - | 76
NC(=O)N/N=C/c1ccccc1OCc1cccc2ccccc12 | - | - | . | . | - | - | . | .
Cc1ccc(S(=O)(=O)Nc2ccc3c(c2)OCCO3)cc1 | . | - | - | - | - | - | . | .
COc1ccccc1N1CCN(C(=O)C(C)NC(=O)c2cccc([N+](=O)[O-])c2)CC1 (stereo not given) | - | - | . | . | - | - | . | .
CSc1nc(SCc2ccccc2)[nH]c(=O)n1 | . | - | . | . | . | - | . | .
CC1(C)CSC(=NCc2ccccc2)N1C(=O)c1cccc([N+](=O)[O-])c1 | - | - | 40 | 15 | 71 | - | 75 | 82
O=[N+]([O-])c1cccc(S(=O)(=O)NCC2CC3CCC2C3)c1 (stereo not given) | - | - | . | . | 38 | - | - | -
COc1ccc(CC(N)c2csc(Nc3ncccn3)n2)cc1 (stereo not given) | . | - | . | . | . | - | . | .
Cc1nn(CC(=O)Nc2ccccc2C(F)(F)F)c(=O)c2cccn12 | - | - | . | . | 31 | - | - | -
O=C(Nc1ccc(Cl)c(Cl)c1)c1ccc(Cl)c(Cl)c1 | - | - | - | - | - | - | . | .
C#CCOCCOCCOCCNc1nc(N2CCN(C(=O)[C@H](Cc3cc4ccccc4[nH]3)n3cc([C@@H](N)CC(C)C)nn3)CC2)nc(N2CCN(C(=O)[C@H](Cc3cc4ccccc4[nH]3)n3cc([C@@H](N)CC(C)C)nn3)CC2)n1 | - | . | - | - | 79 | . | 54 | 33
COc1ccc(OCC(O)Cn2c(=N)n(Cc3ccccc3)c3ccccc32)cc1 (stereo not given) | - | - | - | - | 37.8 | - | 30.9 | 56.9
CN(C)CCCN(C(=O)CCc1ccccc1)c1nc2ccc(Br)cc2s1 | - | - | - | - | 24 | - | 68 | 73
O=C(CCn1nc(-c2ccc(Cl)cc2)c2ccccc2c1=O)Nc1cccnc1 | - | - | - | - | 21 | - | - | -
Cc1cccc(OCC(O)Cn2c(=N)n(CCN3CCCCC3)c3ccccc32)c1 (stereo not given) | - | - | - | - | 37.8 | - | 44.5 | 40.1
O=C(COC(=O)c1ccc(Cl)c([N+](=O)[O-])c1)NC1CCCC1 | - | - | . | . | - | - | . | .
Cc1ccc(OCCCN2CCC(C(O)(c3ccccc3)c3ccccc3)CC2)cc1 | . | - | . | . | . | - | . | .
COc1cc(CN2CCC(CO)(Cc3cccc(C(F)(F)F)c3)CC2)ccc1F | - | - | - | - | 34 | - | - | 44
CCOC(=O)c1c(N)sc2c(OCC)c(Br)ccc12 | - | - | - | - | 24 | - | 29 | 28
Cc1ccsc1/C=N/NC(=O)c1nnn(-c2nonc2N)c1C(C)C | - | - | . | . | - | - | . | .
CCc1nc(N2CCN(C(=O)CCl)CC2)c2c3c(sc2n1)CC(C)CC3 (stereo not given) | - | - | . | . | - | - | . | .

Screens as filed in PubChem BioAssay.
